Experimental data taken from ChEMBL document CHEMBL1132142, “Extension of the polyanionic cosalane pharmacophore as a strategy for increasing anti-HIV potency” (J Med Chem, 1999).

Assays:
[1] = target: T-cell surface glycoprotein CD4 (Homo sapiens) (UniProt P01730); test: Compound was tested for binding of the mAb (leu3a) to the CD4 receptor at 0.15 uM
Outline: (§1)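 The assay measured Leu3a monoclonal antibody binding to cell-surface CD4 at each listed concentration. Read-out was % positive cells and % inhibition relative to controls, including an isotype mAb.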

[2] = target: T-cell surface glycoprotein CD4 (Homo sapiens) (UniProt P01730); test: Compound was tested for binding of the mAb (leu3a) to the CD4 receptor at 0.13 uM; outline: as §1
[3] = target: C-X-C chemokine receptor type 4 (Homo sapiens) (UniProt P61073); test: Compound was tested for binding of the mAb (12G5) to the Chemokine receptor type 4 at 16 uM
[4] = target: C-X-C chemokine receptor type 4 (Homo sapiens) (UniProt P61073); test: Compound was tested for binding of the mAb (12G5) to the Chemokine receptor type 4 at 0.15 uM
[5] = target: T-cell surface glycoprotein CD4 (Homo sapiens) (UniProt P01730); test: Compound was tested for binding of the mAb (leu3a) to the CD4 receptor at 81 uM; outline: as §1
[6] = target: T-cell surface glycoprotein CD4 (Homo sapiens) (UniProt P01730); test: Compound was tested for binding of the mAb (leu3a) to the CD4 receptor at 18 uM; outline: as §1
[7] = target: C-X-C chemokine receptor type 4 (Homo sapiens) (UniProt P61073); test: Compound was tested for binding of the mAb (12G5) to the Chemokine receptor type 4 at 81 uM
[8] = target: C-X-C chemokine receptor type 4 (Homo sapiens) (UniProt P61073); test: Compound was tested for binding of the mAb (12G5) to the CXCR4 receptor at 92 uM
[9] = target: C-X-C chemokine receptor type 4 (Homo sapiens) (UniProt P61073); test: Compound was tested for binding of the mAb (12G5) to the CChemokine receptor type 4 at 0.73 uM
[10] = target: T-cell surface glycoprotein CD4 (Homo sapiens) (UniProt P01730); test: Compound was tested for binding of the mAb (leu3a) to the CD4 receptor at 16 uM; outline: as §1
[11] = target: T-cell surface glycoprotein CD4 (Homo sapiens) (UniProt P01730); test: Compound was tested for binding of the mAb (leu3a) to the CD4 receptor at 92 uM; outline: as §1
[12] = target: C-X-C chemokine receptor type 4 (Homo sapiens) (UniProt P61073); test: Compound was tested for binding of the mAb (12G5) to the Chemokine receptor type 4at 3.2 uM
[13] = target: C-X-C chemokine receptor type 4 (Homo sapiens) (UniProt P61073); test: Compound was tested for binding of the mAb (12G5) to the Chemokine receptor type 4 at 0.65 uM
[14] = target: C-X-C chemokine receptor type 4 (Homo sapiens) (UniProt P61073); test: Compound was tested for binding of the mAb (12G5) to the Chemokine receptor type 4 at 0.73 uM
[15] = target: T-cell surface glycoprotein CD4 (Homo sapiens) (UniProt P01730); test: Compound was tested for binding of the mAb (leu3a) to the CD4 receptor at 0.65 uM; outline: as §1
[16] = target: T-cell surface glycoprotein CD4 (Homo sapiens) (UniProt P01730); test: Compound was tested for binding of the mAb (leu3a) to the CD4 receptor at 3.7 uM; outline: as §1
[17] = target: C-X-C chemokine receptor type 4 (Homo sapiens) (UniProt P61073); test: Compound was tested for binding of the mAb (12G5) to the CXCR4 receptor at 18 uM
[18] = target: C-X-C chemokine receptor type 4 (Homo sapiens) (UniProt P61073); test: Compound was tested for binding of the mAb (12G5) to the Chemokine receptor type 4 at 18 uM
[19] = target: T-cell surface glycoprotein CD4 (Homo sapiens) (UniProt P01730); test: Compound was tested for binding of the mAb (leu3a) to the CD4 receptor at 0.73 uM; outline: as §1
[20] = target: C-X-C chemokine receptor type 4 (Homo sapiens) (UniProt P61073); test: Compound was tested for binding of the mAb (12G5) to the Chemokine receptor type 4 at 3.2 uM
[21] = target: T-cell surface glycoprotein CD4 (Homo sapiens) (UniProt P01730); test: Compound was tested for binding of the mAb (leu3a) to the CD4 receptor at 3.2 uM; outline: as §1
[22] = target: C-X-C chemokine receptor type 4 (Homo sapiens) (UniProt P61073); test: Compound was tested for binding of the mAb (12G5) to the Chemokine receptor type 4 at 3.7 uM
[23] = target: C-X-C chemokine receptor type 4 (Homo sapiens) (UniProt P61073); test: Compound was tested for binding of the mAb (12G5) to the Chemokine receptor type 4 at 0.13 uM

Sequence of C-X-C chemokine receptor type 4 (Homo sapiens) (P61073 whole entry, looked up): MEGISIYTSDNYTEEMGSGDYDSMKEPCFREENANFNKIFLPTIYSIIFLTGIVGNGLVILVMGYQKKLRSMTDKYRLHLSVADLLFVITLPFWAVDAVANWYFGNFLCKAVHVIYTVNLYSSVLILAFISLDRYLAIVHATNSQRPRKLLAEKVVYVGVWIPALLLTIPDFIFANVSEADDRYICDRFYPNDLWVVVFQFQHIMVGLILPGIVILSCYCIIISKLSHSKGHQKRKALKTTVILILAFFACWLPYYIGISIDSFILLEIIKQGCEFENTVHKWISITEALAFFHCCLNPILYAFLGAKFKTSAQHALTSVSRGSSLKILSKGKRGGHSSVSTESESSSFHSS

CC(C)CCCC(C)[C@H]1CC[C@H]2[C@@H]3CCC4C[C@@H](CCC=C(c5cc(Cl)c(OCc6ccc(C(=O)O)cc6)c(C(=O)O)c5)c5cc(Cl)c(OCc6ccc(C(=O)O)cc6)c(C(=O)O)c5)CC[C@]4(C)[C@H]3CC[C@]12C (some centres undefined)
Positive cells [1]: 99.9%
inhibition [1]: 0%
Positive cells [2]: 99.8%
inhibition [2]: 0%
Positive cells [3]: 99.9%
inhibition [3]: 0%
inhibition [4]: 0%
Positive cells [5]: 1.2%
inhibition [5]: 100%
Positive cells [6]: 1.2%
inhibition [6]: 100%
Positive cells [7]: 99.8%
inhibition [7]: 0%
Positive cells [8]: 99.8%
inhibition [8]: 0%
Positive cells [9]: 99.3%
Positive cells [10]: 2.1%
inhibition [10]: 100%
Positive cells [11]: 1.4%
inhibition [11]: 100%
inhibition [12]: 0%
Positive cells [13]: 99.2%
inhibition [13]: 0%
inhibition [14]: 0%
Positive cells [15]: 99.9%
inhibition [15]: 0%
Positive cells [16]: 7.8%
inhibition [16]: 94%
inhibition [17]: 0%
Positive cells [18]: 99.9%
Positive cells [19]: 99.1%
inhibition [19]: 4%
Positive cells [20]: 99.8%
Positive cells [21]: 3.2%
inhibition [21]: 99%
Positive cells [22]: 99.4%
inhibition [22]: 0%
Positive cells [23]: 99.1%
inhibition [23]: 0%
